Source: ChEMBL document CHEMBL1129531, “2-substituted piperazines as constrained amino acids. Application to the synthesis of potent, non carboxylic acid inhibitors of farnesyltransferase” (J Med Chem, 1996)
Values after ≈ are worked out from the molar mass of the structure shown.

Columns and labels:
[1] = molecular target: Protein farnesyltransferase (Homo sapiens, UniProt P49354+P49356); experiment: Inhibition of [3H]FPP incorporation into Ha-Ras by Farnesyltransferase; type: protein-complex assay
Method in brief: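 Recombinant human Ha-Ras protein as acceptor, with [³H]FPP as farnesyl donor. Read-out is FTase-catalyzed radiolabel incorporation into Ha-Ras. IC50 is the concentration giving 50% inhibition, reported ±SEM with the number of determinations given.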

[2] = molecular target: Protein farnesyltransferase (Rattus norvegicus, UniProt Q02293+Q04631); experiment: Inhibition of post-traslational processing of Ras protein in RAT1 cell line; type: functional, cell-based
Method in brief: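 RAT1 cells transformed with viral Ha-ras were incubated with compound for 24 h, then lysed. Ras was immunoprecipitated and resolved by denaturing gel electrophoresis to detect inhibition of post-translational processing (farnesylation). IC50 derived.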

[3] = Inhibition of human Geranylgeranyl transferase type I
Method in brief: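 Recombinant human GGTase I. IC50 reported ±SEM with the number of determinations given.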

[4] = Inhibition of anchorage-independent growth of ras-transformed cells in soft agar; type: functional
Method in brief: (§1)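 RAT1 cells transformed with v-ras or v-raf were grown in soft agar with compound. MIC is the minimum concentration reducing the size and number of colonies relative to vehicle-treated control. A v-mos-transformed cell line served as control, tested up to 2.5 µM.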

Rat1 = experiment: Highest nontoxic concentration in RAT1 cells; type: functional
Method in brief: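 Cultured RAT1 cells; viability assessed by viable staining with MTT. Value is the highest nontoxic concentration, i.e. the concentration compatible with ≥90% cell survival.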

[5] = molecular target: Geranylgeranyl transferase type I (Bos taurus, UniProt P29702+Q5EAD5); experiment: Inhibition of bovine Geranylgeranyl transferase type I; type: protein-complex assay
Method in brief: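 Type-I GGTase from bovine source. IC50 reported ±SEM with the number of determinations given.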

[6] = Inhibition of anchorage-independent growth of raf-transformed cells in soft agar; type: functional; method in brief: as §1

SMILES | IC50 [1] | IC50 [2] | IC50 [3] | MIC [4] | CTE (Rat1) | IC50 [5] | MIC [6]
N[C@@H](CS)CN1CCN(C(=O)c2cccc3ccccc23)C[C@@H]1CCOC1CC1 | 1 nM | 500 nM | 3900 nM | 2.5 µM (≈ 1.03 µg/mL) | 25 µM |  | 
CCCC[C@H]1CN(C(=O)c2cccc3ccccc23)CCN1C[C@@H](N)CS | 1 nM | 500 nM |  | 10 µM (≈ 3.86 µg/mL) | 10 µM | 160 nM | > 10 µM
COCC[C@H]1CN(C(=O)c2cccc3ccccc23)CCN1C[C@@H](N)CS | 3 nM | 500 nM |  | 10 µM (≈ 3.88 µg/mL) | >100 µM | 10000 nM | > 50 µM
CCCC[C@H]1CN(C(=O)c2ccccc2)CCN1C[C@@H](N)CS | 24 nM |  |  |  |  |  | 
CCCC[C@H]1CN(C(=O)c2cccc(C)c2C)CCN1C[C@@H](N)CS | 5 nM |  |  |  |  | 360 nM | 
Cc1cccc(C(=O)N2CCN(C[C@@H](N)CS)CC2)c1C | 160 nM |  |  |  |  | 2800 nM | 
CC[C@H]1CN(C(=O)c2cccc(C)c2C)CCN1C[C@@H](N)CS | 68 nM |  |  |  |  |  | 
